Measured values from publication PMC4212793 (ACS Nano, 2014).

How the values were obtained:
mESC-CMs = experiment: Mouse myocardial infarction model, engraftment of DiI-labelled mESC-CMs; format: in vivo, athymic nude mice (Foxn1nu); settings: heart sections 4 weeks after MI; p < 0.05; N = 3
Method in brief: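 Male athymic nude mice (Foxn1nu) underwent MI by left anterior descending coronary artery ligation. Immediately after surgery, 2 × 105 CM-DiI-prelabelled mESC-derived CMs from one differentiation batch, alone or encapsulated in test gel, were injected intramyocardially through 30 G needles at two border-zone sites. PBS and gel-only groups served as controls. Frozen OCT heart sections were fixed in 4% paraformaldehyde before imaging.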

[1] = tested on: neonatal rat cardiomyocytes (NRCMs); experiment: Cytoprotection against H2O2 oxidative stress, Live/Dead staining; format: cell-based; settings: H2O2 200 μM, 2 h; p < 0.001; N = 3
[2] = PA-RGDS self-assembled under similar conditions; cited from earlier work

C16-GTAGLIGQRGDS [PA-RGDS]
number of engrafted DiI-positive mESC-CMs at 4 weeks compared to mESC-CMs only (mESC-CMs): significantly higher | viability after H2O2 (Live/Dead staining) compared to NRCMs without encapsulation [1]: significantly improved viability | storage modulus (G′) [2]: around 100 Pa
